Data reported in ChEMBL document CHEMBL1157510, “Bioactive cembrane diterpenoids of Anisomeles indica” (J Nat Prod, 2008).
Active and inactive are the calls of the source. No cut-off for these calls is given here.

Key:
HepG2 = assay: Cytotoxicity against human HepG2 cells after 3 days by MTT assay; assay type: functional, cell-based; conditions: for IC50: HepG2, 72 h
Method in brief: (§1)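 Freshly trypsinized cells were seeded at 5000-10 000 per well, and compounds were added from DMSO stocks. After 3 days of culture, attached cells were given MTT (0.5 mg/mL, 1 h) and then solubilized in DMSO. Absorbance was read at 550 nm. IC50 is the concentration that cut cell growth by 50%. Values are the mean of two to three separate experiments, each in triplicate.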

Hep 3B2 = assay: (§2) Cytotoxicity against human Hep3B cells after 3 days by MTT assay; assay type: functional, cell-based; method in brief: as §1
A549 = assay: Cytotoxicity against human A549 cells after 3 days by MTT assay; assay type: functional, cell-based; conditions: for IC50: A549, 72 h; method in brief: as §1
MDA-MB-231 = assay: Cytotoxicity against human MDA-MB-231 cells after 3 days by MTT assay; assay type: functional, cell-based; conditions: for IC50: MDA-MB-231, 72 h; method in brief: as §1
MCF7 = assay: Cytotoxicity against human MCF7 cells after 3 days by MTT assay; assay type: functional, cell-based; conditions: for IC50: MCF7, 72 h; method in brief: as §1
Platelet [1] = assay: Inhibition of collagen-induced human platelet aggregation by light transmission aggregometer; assay type: functional, cell-based
Method in brief: (§3)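 Human platelet suspension was preincubated with DMSO or compound at 37 °C for 3 min, stirring at 1200 rpm, before the activator was added. Aggregation was followed turbidimetrically in a light-transmission aggregometer.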

Platelet [2] = assay: Inhibition of thrombin-induced human platelet aggregation by light transmission aggregometer; assay type: functional, cell-based; method in brief: as §3
[3] = as §2; assay type: functional, cell-based, Hep 3B2; conditions: 72 h; method in brief: as §1

SMILES	Activity (HepG2)	Activity (Hep 3B2)	Activity (A549)	Activity (MDA-MB-231)	Activity (MCF7)	IC50 (Platelet [1])	IC50 (Platelet [2])	IC50 (HepG2)	IC50 [3]	IC50 (A549)	IC50 (MDA-MB-231)	IC50 (MCF7)	Activity (Platelet [1])	Activity (Platelet [2])
C=C1CC[C@@H]2C(=C)C(=O)O[C@H]2/C=C(\C)C[C@@H]2C=C(CC[C@H]1O)C(=O)O2	inactive	inactive	inactive	inactive	inactive	41.9 µM	> 100 µM	–	–	–	–	–	–	–
C=C1C(=O)O[C@H]2/C=C(\C)C[C@@H]3C=C(CC/C=C(\C)CC[C@H]12)C(=O)O3	–	–	–	–	–	19.7 µM	> 100 µM	10 µM	7.4 µM	9.6 µM	9.5 µM	9.5 µM	–	–
COc1cccc2c1C(=O)c1c(O)c3c(c(O)c1C2=O)C[C@@](O)(C(=O)CO)C[C@@H]3O[C@H]1C[C@H](N)[C@H](O)[C@H](C)O1 [DOXORUBICIN]	–	–	–	–	–	–	–	0.82 µM	0.48 µM	0.4 µM	0.07 µM	–	–	–
C=C1C(=O)O[C@H]2/C=C(\C)C[C@@H]3C=C(C/C=C/[C@@](C)(OO)CC[C@H]12)C(=O)O3	inactive	inactive	inactive	inactive	inactive	> 100 µM	11.9 µM	–	–	–	–	–	–	–
C=C1CC[C@H]2C(=C)C(=O)O[C@@H]2/C=C(\C)C[C@H]2C=C(CCC1=O)C(=O)O2	–	–	–	–	–	–	–	10 µM	> 10 µM	> 10 µM	9.8 µM	> 10 µM	inactive	inactive
C=C1C(=O)O[C@H]2/C=C(\C)C[C@@H]3C=C(CC[C@H]4O[C@@]4(C)CC[C@H]12)C(=O)O3	–	–	–	–	–	> 100 µM	4.8 µM	10 µM	9.3 µM	8.8 µM	> 10 µM	> 10 µM	–	–
C=C1C(=O)O[C@H]2/C=C(\C)C[C@@H]3C=C(C/C=C/[C@@](C)(O)CC[C@H]12)C(=O)O3	–	–	–	–	–	> 100 µM	20 µM	10 µM	> 10 µM	9.9 µM	> 10 µM	> 10 µM	–	–
CC(=O)Oc1ccccc1C(=O)O [ASPIRIN]	–	–	–	–	–	153 µM	> 100 µM	–	–	–	–	–	–	–
C=C1C(=O)O[C@H]2/C=C(\C)C[C@@H]3C=C(CC[C@@H](OO)C(=C)CC[C@H]12)C(=O)O3	inactive	inactive	inactive	inactive	inactive	–	–	–	–	–	–	–	inactive	inactive
